Data reported in ChEMBL document CHEMBL1649317, “Acquisition of a transposon encoding extended-spectrum beta-lactamase SHV-12 by Pseudomonas aeruginosa isolates during the clinical course of a burn patient” (2010).
Values after ≈ are worked out from the molar mass of the structure shown. One block for each compound: values may come before it.

Experiments:
Pseudomonas aeruginosa [1] = experiment: Antimicrobial activity against SHV-12 ESBL producing Pseudomonas aeruginosa isolate 2205 isolated from burn patient by broth microdilution method; type: functional
Procedure, shortened: (§1)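 MICs were determined by broth microdilution following the CLSI proposal. For clavulanic acid combinations, clavulanate was held at a fixed concentration. The seven isolates came from a single burn patient over the clinical course. P072204 was taken from sputum; all others were taken from burn sites. Isolates were typed by PCR for blaSHV and IS26.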

Pseudomonas aeruginosa [2] = experiment: Antimicrobial activity against SHV-12 ESBL non-producing Pseudomonas aeruginosa isolate 2202 isolated from burn patient by broth microdilution method in presence of beta-lactamase inhibitor clavulanic acid
Pseudomonas aeruginosa [3] = experiment: Antimicrobial activity against SHV-12 ESBL non-producing Pseudomonas aeruginosa isolate 2203 isolated from burn patient by broth microdilution method in presence of beta-lactamase inhibitor clavulanic acid
Pseudomonas aeruginosa [4] = experiment: Antimicrobial activity against SHV-12 ESBL producing Pseudomonas aeruginosa isolate 2204 isolated from burn patient by broth microdilution method; type: functional; procedure, shortened: as §1
Pseudomonas aeruginosa [5] = experiment: Antimicrobial activity against SHV-12 ESBL producing Pseudomonas aeruginosa isolate 2203 isolated from burn patient by broth microdilution method; type: functional; procedure, shortened: as §1
Pseudomonas aeruginosa [6] = experiment: Antimicrobial activity against SHV-12 ESBL producing Pseudomonas aeruginosa isolate 2202 isolated from burn patient by broth microdilution method; type: functional; procedure, shortened: as §1
Pseudomonas aeruginosa [7] = experiment: Antimicrobial activity against SHV-12 ESBL producing Pseudomonas aeruginosa isolate 2201 isolated from burn patient by broth microdilution method in presence of beta-lactamase inhibitor clavulanic acid; type: functional
Pseudomonas aeruginosa [8] = experiment: Antimicrobial activity against SHV-12 ESBL producing Pseudomonas aeruginosa isolate 2205 isolated from burn patient by broth microdilution method in presence of beta-lactamase inhibitor clavulanic acid; type: functional
Pseudomonas aeruginosa [9] = experiment: Antimicrobial activity against SHV-12 ESBL producing Pseudomonas aeruginosa isolate 2206 isolated from burn patient by broth microdilution method; type: functional; procedure, shortened: as §1
Pseudomonas aeruginosa [10] = experiment: Antimicrobial activity against SHV-12 ESBL producing Pseudomonas aeruginosa isolate 2201 isolated from burn patient by broth microdilution method; type: functional; procedure, shortened: as §1
Pseudomonas aeruginosa [11] = experiment: Antimicrobial activity against SHV-12 ESBL producing Pseudomonas aeruginosa isolate 2206 isolated from burn patient by broth microdilution method in presence of beta-lactamase inhibitor clavulanic acid; type: functional
Pseudomonas aeruginosa [12] = experiment: Antimicrobial activity against SHV-12 ESBL producing Pseudomonas aeruginosa isolate 2207 isolated from burn patient by broth microdilution method in presence of beta-lactamase inhibitor clavulanic acid; type: functional
Pseudomonas aeruginosa [13] = experiment: Antimicrobial activity against SHV-12 ESBL non-producing Pseudomonas aeruginosa isolate 2204 isolated from burn patient by broth microdilution method in presence of beta-lactamase inhibitor clavulanic acid
Pseudomonas aeruginosa [14] = experiment: Antimicrobial activity against SHV-12 ESBL producing Pseudomonas aeruginosa isolate 2207 isolated from burn patient by broth microdilution method; type: functional; procedure, shortened: as §1

Structure (SMILES): CC(C)(O/N=C(\C(=O)N[C@@H]1C(=O)N2C(C(=O)[O-])=C(C[n+]3ccccc3)CS[C@H]12)c1csc(N)n1)C(=O)O [CEFTAZIDIME]
MIC (Pseudomonas aeruginosa [1]): 512 µg/mL (≈ 937 µM) | MIC (Pseudomonas aeruginosa [2]): 16 µg/mL | MIC (Pseudomonas aeruginosa [3]): 8 µg/mL | MIC (Pseudomonas aeruginosa [4]): 4 µg/mL (≈ 7.32 µM) | MIC (Pseudomonas aeruginosa [5]): 8 µg/mL (≈ 14.6 µM) | MIC (Pseudomonas aeruginosa [6]): 16 µg/mL (≈ 29.3 µM) | MIC (Pseudomonas aeruginosa [7]): 2 µg/mL | MIC (Pseudomonas aeruginosa [8]): 16 µg/mL | MIC (Pseudomonas aeruginosa [9]): 512 µg/mL (≈ 937 µM) | MIC (Pseudomonas aeruginosa [10]): 2 µg/mL (≈ 3.66 µM) | MIC (Pseudomonas aeruginosa [11]): 16 µg/mL | MIC (Pseudomonas aeruginosa [12]): 16 µg/mL | MIC (Pseudomonas aeruginosa [13]): 4 µg/mL | MIC (Pseudomonas aeruginosa [14]): 512 µg/mL (≈ 937 µM)

Structure (SMILES): CC1(C)S[C@@H]2[C@H](NC(=O)[C@H](C(=O)O)c3ccsc3)C(=O)N2[C@H]1C(=O)O [TICARCILLIN]
MIC (Pseudomonas aeruginosa [1]): > 512 µg/mL | MIC (Pseudomonas aeruginosa [2]): 32 µg/mL | MIC (Pseudomonas aeruginosa [3]): 32 µg/mL | MIC (Pseudomonas aeruginosa [4]): 64 µg/mL (≈ 166 µM) | MIC (Pseudomonas aeruginosa [5]): 32 µg/mL (≈ 83.2 µM) | MIC (Pseudomonas aeruginosa [6]): 32 µg/mL (≈ 83.2 µM) | MIC (Pseudomonas aeruginosa [7]): 16 µg/mL | MIC (Pseudomonas aeruginosa [8]): > 512 µg/mL | MIC (Pseudomonas aeruginosa [9]): > 512 µg/mL | MIC (Pseudomonas aeruginosa [10]): 16 µg/mL (≈ 41.6 µM) | MIC (Pseudomonas aeruginosa [11]): > 512 µg/mL | MIC (Pseudomonas aeruginosa [12]): > 512 µg/mL | MIC (Pseudomonas aeruginosa [13]): 64 µg/mL | MIC (Pseudomonas aeruginosa [14]): > 512 µg/mL

Structure (SMILES): CO/N=C(\C(=O)N[C@@H]1C(=O)N2C(C(=O)O)=C(COC(C)=O)CS[C@H]12)c1csc(N)n1 [CEFOTAXIME]
MIC (Pseudomonas aeruginosa [1]): 512 µg/mL (≈ 1120 µM) | MIC (Pseudomonas aeruginosa [2]): 256 µg/mL | MIC (Pseudomonas aeruginosa [3]): 128 µg/mL | MIC (Pseudomonas aeruginosa [4]): 64 µg/mL (≈ 141 µM) | MIC (Pseudomonas aeruginosa [5]): 128 µg/mL (≈ 281 µM) | MIC (Pseudomonas aeruginosa [6]): 256 µg/mL (≈ 562 µM) | MIC (Pseudomonas aeruginosa [7]): 16 µg/mL | MIC (Pseudomonas aeruginosa [8]): 64 µg/mL | MIC (Pseudomonas aeruginosa [9]): 512 µg/mL (≈ 1120 µM) | MIC (Pseudomonas aeruginosa [10]): 16 µg/mL (≈ 35.1 µM) | MIC (Pseudomonas aeruginosa [11]): 64 µg/mL | MIC (Pseudomonas aeruginosa [12]): 64 µg/mL | MIC (Pseudomonas aeruginosa [13]): 64 µg/mL | MIC (Pseudomonas aeruginosa [14]): 512 µg/mL (≈ 1120 µM)

Structure (SMILES): CCN1CCN(C(=O)N[C@@H](C(=O)N[C@@H]2C(=O)N3[C@@H]2SC(C)(C)[C@@H]3C(=O)O)c2ccccc2)C(=O)C1=O [PIPERACILLIN]
MIC (Pseudomonas aeruginosa [1]): 256 µg/mL (≈ 495 µM) | MIC (Pseudomonas aeruginosa [2]): 32 µg/mL | MIC (Pseudomonas aeruginosa [3]): 16 µg/mL | MIC (Pseudomonas aeruginosa [4]): 16 µg/mL (≈ 30.9 µM) | MIC (Pseudomonas aeruginosa [5]): 16 µg/mL (≈ 30.9 µM) | MIC (Pseudomonas aeruginosa [6]): 32 µg/mL (≈ 61.8 µM) | MIC (Pseudomonas aeruginosa [7]): 16 µg/mL | MIC (Pseudomonas aeruginosa [8]): 128 µg/mL | MIC (Pseudomonas aeruginosa [9]): 512 µg/mL (≈ 989 µM) | MIC (Pseudomonas aeruginosa [10]): 16 µg/mL (≈ 30.9 µM) | MIC (Pseudomonas aeruginosa [11]): 256 µg/mL | MIC (Pseudomonas aeruginosa [12]): 256 µg/mL | MIC (Pseudomonas aeruginosa [13]): 16 µg/mL | MIC (Pseudomonas aeruginosa [14]): 512 µg/mL (≈ 989 µM)

Structure (SMILES): NCC[C@H](O)C(=O)N[C@@H]1C[C@H](N)[C@@H](O[C@H]2O[C@H](CN)[C@@H](O)[C@H](O)[C@H]2O)[C@H](O)[C@H]1O[C@H]1O[C@H](CO)[C@@H](O)[C@H](N)[C@H]1O [AMIKACIN]
MIC (Pseudomonas aeruginosa [1]): 128 µg/mL (≈ 219 µM) | MIC (Pseudomonas aeruginosa [4]): 4 µg/mL (≈ 6.83 µM) | MIC (Pseudomonas aeruginosa [5]): 4 µg/mL (≈ 6.83 µM) | MIC (Pseudomonas aeruginosa [6]): 4 µg/mL (≈ 6.83 µM) | MIC (Pseudomonas aeruginosa [9]): 128 µg/mL (≈ 219 µM) | MIC (Pseudomonas aeruginosa [10]): 4 µg/mL (≈ 6.83 µM) | MIC (Pseudomonas aeruginosa [14]): 128 µg/mL (≈ 219 µM)

Structure (SMILES): C[C@H]1[C@H](NC(=O)/C(=N\OC(C)(C)C(=O)O)c2csc(N)n2)C(=O)N1S(=O)(=O)O [AZTREONAM]
MIC (Pseudomonas aeruginosa [1]): 512 µg/mL (≈ 1180 µM) | MIC (Pseudomonas aeruginosa [9]): 512 µg/mL (≈ 1180 µM) | MIC (Pseudomonas aeruginosa [14]): 512 µg/mL (≈ 1180 µM)

MIC (Pseudomonas aeruginosa [1]): 256 µg/mL (≈ 533 µM) | MIC (Pseudomonas aeruginosa [9]): 512 µg/mL (≈ 1070 µM) | MIC (Pseudomonas aeruginosa [14]): 512 µg/mL (≈ 1070 µM)
Structure (SMILES): CO/N=C(\C(=O)N[C@@H]1C(=O)N2C(C(=O)[O-])=C(C[N+]3(C)CCCC3)CS[C@H]12)c1csc(N)n1
